# Shown are actives, neighbours in structure and some others; about 0.75% of the full set was active somewhere.
# EBNA-1 inh: EBNA-1 DNA-binding inhibitors, primary screen, biochemical, fluorescence polarization; actives 0.34% (n = 300,000); AID 1950, 2009; inhibition, % at 14.8 µM; in the data active = inhibition above about 28%
# ASAP1 inh: inhibitors of human ASAP1 ArfGAP activity, primary screen, biochemical, fluorescence polarization. actives 0.19% (n = 360,000). inhibition, % at 16.5 µM. ASAP1-stimulated ARF1 GTP hydrolysis, GDP FP detection. AID 624377, 2012; in the data active = inhibition above about 25%;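 also: 0% = vehicle with enzyme and substrate and 100% = no enzyme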
# ZTA DNA inh: counter-screen for EBNA-1 inhibitors: inhibitors of Epstein-Barr virus ZTA; actives 0.15% (n = 320,000); inhibition, % at 11 µM; P03206; ZTA-DNA binding, fluorescence polarization; in the data active = inhibition above about 33%
# ARFGAP1 inh: inhibitors of rat ARFGAP1 GAP activity, primary screen, biochemical, fluorescence polarization, GDP tracer. ADP-ribosylation factor GTPase-activating protein 1 (Rattus norvegicus), Q62848. actives 0.26% (n = 360,000). AID 651572, 2012. inhibition, % at 16.5 µM. Arfgap1-stimulated ARF1 GTP hydrolysis, GDP FP detection;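 active = inhibition above a per-plate limit, mean inhibition of low control wells plus 3 SD, cut at about 25% in these data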;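 also: 0% = DMSO wells with enzyme and 100% = wells lacking Arfgap1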
#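 System: truncated rat Arfgap1 GAP domain / Benchmarks: high control wells lacking Arfgap1, low control full reaction with DMSO / Times: compound-enzyme preincubation 20 min, reaction 120 min, detection 60 min, 25 °C / Repeats: one replicate per compound / Also added: human ARF1(Δ1-17)-GTP substrate / Measured by: Tracer-displacement fluorescence polarization with EDTA stop, 620/688 nm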
# ARFGAP1 inh conf: ARFGAP1 inhibitor hit confirmation, biochemical, fluorescence polarization, triplicate. ARFGAP1-stimulated ARF1 GTP hydrolysis, GDP tracer FP. actives 30% (n = 890). shares compounds with ARFGAP1 inh. inhibition, % at 16.5 µM;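 active = average inhibition over triplicates above the hit cutoff set in the earlier primary screen, cut at about 25% in these data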;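 also: 0% = Arfgap1 plus ARF1-GTP with DMSO and 100% = wells lacking Arfgap1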
# Target sequence (Q62848 whole entry, looked up): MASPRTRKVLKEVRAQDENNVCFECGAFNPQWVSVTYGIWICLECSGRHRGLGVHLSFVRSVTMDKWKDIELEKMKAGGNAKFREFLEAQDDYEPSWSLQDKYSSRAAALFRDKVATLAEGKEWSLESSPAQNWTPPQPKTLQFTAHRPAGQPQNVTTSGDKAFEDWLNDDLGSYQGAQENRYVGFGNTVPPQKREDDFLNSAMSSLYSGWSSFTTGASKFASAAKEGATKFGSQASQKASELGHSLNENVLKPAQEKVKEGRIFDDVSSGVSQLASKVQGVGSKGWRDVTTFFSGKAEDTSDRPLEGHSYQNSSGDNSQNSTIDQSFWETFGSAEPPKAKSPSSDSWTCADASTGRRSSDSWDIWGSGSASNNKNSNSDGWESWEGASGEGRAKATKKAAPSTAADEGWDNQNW
# Active calls of the source: *; nt = no result shown.
SMILES,EBNA-1 inh,ASAP1 inh,ZTA DNA inh,ARFGAP1 inh,ARFGAP1 inh conf
CC[N+](C)(CC)CCCCOc1ccc2c(c1)C(=O)c1cc(OCCCC[N+](C)(CC)CC)ccc1-2,-11.2,-0.3,-8.8,25.6*,13.8
S=C(NCCc1ccccc1)N1Cc2cc(N3CCCCC3)ccc2-n2nncc2C1,nt,-0.9,nt,9.1,nt
CCCOc1ccc(C(C)=O)cc1Cc1c(O)[nH]c(=S)[nH]c1=O,-1.8,1.5,-6.3,25.5*,1.6
O=C1C2CC=CCC2C(=O)N1SC(Cl)(Cl)Cl (stereo not drawn),nt,0.2,nt,-12.1,nt
Cc1ccc(Cn2cc(C=O)c3ccccc32)cc1,3.2,0.3,4.5,-4.3,nt
Cc1ccccc1N1C(=O)/C(=C/c2ccco2)C(=O)NC1=S,109.9*,nt,69.0*,nt,nt
COc1cc(CCN)c(OC)cc1C,nt,5.8,nt,1.8,nt
OCC[n+]1c2ccccc2nc2ccc(N3CCOCC3)cc21,84.4*,-2.6,115.0*,3.7,nt
C[C@H]1CNCCN1c1ccc(N2CC[C@H](O)C2)c(C#N)c1,nt,-12.5,nt,12.2,nt

# Source: PubChem BioAssay (The Scripps Research Institute Molecular Screening Center)
